Broadly, the apparent Kd is the concentration giving half-maximal binding under the conditions of the assay.

The test system of this data set is MS2 coat protein. Briefly: apparent Kd, MS2 coat protein; higher = weaker binding; RNA-MaP array; FMN 200 µM where present. The essentials:
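Two titrations, one without ligand and one with constant ligand, were run with SNAP-549-labelled MS2 coat protein from 0.7 or 1.5 nM, doubling to 3 µM. The targets were designs transcribed by stalled E. coli RNA polymerase on Illumina sequencing-chip clusters, in 100 mM Tris-HCl pH 7.5, 80 mM KCl, 4 mM MgCl2, BSA, DTT, yeast tRNA and Tween-20. The apparent Kd is the median of filtered per-cluster binding-curve fits, with green signal normalised to red-channel RNA signal and control-cluster median Fmax.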

Where [1] appears, read: designed as: ON switch for flavin mononucleotide, no ligand.
Where [2] appears, read: ligand present: flavin mononucleotide, designed as: ON switch for flavin mononucleotide.
[3] abbreviates: designed as: OFF switch for flavin mononucleotide, no ligand.
Setting [4] is: ligand present: flavin mononucleotide, designed as: OFF switch for flavin mononucleotide.

As for “UUCCAACAUGAGGAUCACCCAUGUCGGAAGCAUUAAGGAUAUGGGCGGCCGGUGGCUGAACCAGAAGGUAAGCCAG”, the “apparent Kd” value was found to be 15.3 nM under setting [1] and 18.1 nM under setting [2].
“GCGUAUUAGGUGUAGCUAGUCAUUCAAGAAGGGUGAAGAACAUGAGGAUCACCCAUGUAGUUUAUACAGGAUAUUGAUAUACGC”: the “apparent Kd” value was determined as 528 nM under setting [1] and 235 nM under setting [2].
The matching figures for “AAAAUCACAUGAGGAUCACCCAUGUACCGAGCUAGGGCUACAUAGGAUAUGACAAGUAUAGCUUGUCAGAAGGGUGAGUCUCGC”: 166 nM and 258 nM.
As for “GGUUAUUGCAAGGAUAUGCUUUUUUGUGAAAUUGCAGAAGGUGCAACAUGAGGAUCACCCAUGUUGGAUGGGUU”, the “apparent Kd” value reads like this: under setting [3], 104 nM; under setting [4], 131 nM.
The like results for “GUCAGCUCGUGAGGAUAUACAUGUGCUGGAUACAGCACUAUUAAAUUCACAUGAGGAUCACCCAUGUAGAAGGCACGAGCUGAU” were, in that order, 15.6 nM and 17.8 nM.
Consider “UCCACUGCUGAGAAGGGAUACGUCUGGCUCGCAUCAGGAUAUCGAUACAGUGCAGCAUGAGGACAUGAGGAUCACCCAUGUGUG”, for which the “apparent Kd” value is 104 nM under setting [1] and 68.8 nM under setting [2].
The like results for “CCGUAGAUGGGACAGGAUAUGACUGUCGUCACAUGAGGAUCACCCAUGUCCCGGCAAUGCCACCGUUAGAAGGGUCCCGUCUCGG” were, in that order, 14.4 nM and 15 nM.
With “UGGUAACAUGAGGAUCACCCAUGUCAGGAUAUCAGUAAGAAUAGAUGAGAGUAGAAGAUGAGAAGGGACUAUAU”, the “apparent Kd” value under setting [3] amounted to 29.4 nM and the “apparent Kd” value under setting [4] amounted to 24.4 nM.
The like results for “GCCUCACAUGAGGAUCACCCAUGUCAGGAUAUAGGAGGCGAUAGAAAUCCUACCGCCGCUAGAAGGGACUGGCA” were, in that order, 39.8 nM and 91.2 nM.
The matching figures for “UGAUCUUUUGUUAGGAUAUGCUGUUGUUUUCAACAGCAGAAGGGACAUGAGGAUCACCCAUGUCUUGUCAUAAA”: 12 nM and 16.4 nM.
The like results for “AUCAGCUCGUCAGGAUAUACGUCACUGCGUCAGCAGUGUGGGAAGAUCACAUGAGGAUCACCCAUGUAGAAGGGACGAGCUGAU” were, in that order, 635 nM and 20.4 nM.
“UGUCGGAGCAGAGGAUAUUACAUGAGGAUCACCCAUGUAUGAACCAAUAGCUGGAAACAGCAAUGUAAGAAGGCUGCUUCGACA”: the “apparent Kd” value under setting [3] was 12.4 nM and the “apparent Kd” value under setting [4] came to 145 nM.
Take “UGGUACUAGGGAGGAUAUGGGAAGAUACAUGAGGAUCACCCAUGUUGAAGAAUGCCGAGAGGCAACUAGAAGGCCCUAGUACCU”: the “apparent Kd” value by setting is: under setting [1], 137 nM; under setting [2], 9.13 nM.
Consider “AGCUACGUUUCGUAGCAGCUAGGUGAGGAUAUCCUUAUACAUGAGGAUCACCCAUGUUAGCCAUGGGAGAAGGCGCCUAGAAAG”, for which the “apparent Kd” value under setting [1] came to 328 nM and the “apparent Kd” value under setting [2] was 24.8 nM.
The like results for “CGUCGAUACCAGAAGGACAUGAGGAUCACCCAUGUAGGAUAUGGGUGACCGGGAUGGCAGACACGGUGCCCGGGCACAUGCGAC” were, in that order, 28.9 nM and 9.54 nM.
Regarding “CAGCGGGCAGGAUAUGCACCUUGAGACAAAUGUCUGUCCGGACAUGAGGAUCACCCAUGUAGAAGGGCCACGGA”, the “apparent Kd” value is, setting by setting: under setting [3], 55.4 nM; under setting [4], 44.5 nM.
Take “UCACAGGGAGGAUAUACAUGAGGAUCACCCAUGUGAAUCUUCGACCUGCAGGUACUUUGUAGAAGGCCCAGUGG”: the “apparent Kd” value by setting is: under setting [3], 107 nM; under setting [4], 123 nM.
The like results for “GUGAGUGGUCAGGAUAUGCUGUACAAAAGUACAGCAGAAGGGACUACAUGAGGAUCACCCAUGUUUACUUCAUG” were, in that order, 268 nM and 311 nM.
Turning to “GUAGCUAUCGGAGGAUAUUCAUACGGGAAACGGACAUGAGGAUCACCCAUGUGGCGAAAGCCUUGGGAGAAGGCCGAUAGCUAC”, the “apparent Kd” value under setting [1] came to 37.4 nM and the “apparent Kd” value under setting [2] is 8.89 nM.
Regarding “GCGUGGUUCUAGAAGGUGCUAGCGAUAAGCUAGCAAGGAUAUAGACAUGAGGAUCACCCAUGUCUAAGAGAAAUAGACACACGC”, the “apparent Kd” value under setting [3] came to 4.56 nM and the “apparent Kd” value under setting [4] turned out to be 5.09 nM.
The matching figures for “GGGUACAUGAGGAUCACCCAUGUAACGUGGAUAAGCUAUAAUAGAAGGAUAAGAGGAGAUGAGGUAUAGGAUAUAUCAUGGGUG”: 42.6 nM and 17.1 nM.
As to “GUCAUCACAUGAGGAUAUGCUCGGGUUUCCCGAGCAGAAGGCAUGGCAUACAUGAGGAUCACCCAUGUUGACAUUAAGAUUGUA”, the “apparent Kd” value came out at 10.3 nM under setting [1] and 6.73 nM under setting [2].
The matching figures for “CUCGAGCCAAGGCUCGCGAGUACACAGGAUAUGGAAAGUCACAUGAGGAUCACCCAUGUCCAAAACCAGAAGGGUGAGACUAAG”: 425 nM and 85.7 nM.
“AAAGUGUCAGGAUAUGCGAAGGCAUCUGACAGAUGAGGAUCGCAGAAGGGACAUGAGGAUCACCCAUGUAAAAA”: the “apparent Kd” value by setting is: under setting [3], 45.2 nM; under setting [4], 122 nM.
With “UAGGAUCAACGAGGAUAUAAUAGGUUCAAUUUUUUAUAUUGUUUACAUGAGGAUCACCCAUGUUAUUAGAAGGCGUAUGGGAUU”, the “apparent Kd” value under setting [1] was 53.5 nM and the “apparent Kd” value under setting [2] worked out at 36.9 nM.
For “UUAAAUCAUGUAGGAUAUGCAUGGCGAAGCUACGCAGAAGGACAUGAGGAUCACCCAUGUGCUAGCGUCUGAGUACAGAUGCAA”, the “apparent Kd” value reads like this: under setting [3], 39.3 nM; under setting [4], 259 nM.
For the sequence “ACUGCUCGAGGAUAUACAUGAGGAUCACCCAUGUAACCCAGAAGCACGGCCUCAGGAUGUAGAAGGCGACGCAA”, the “apparent Kd” value reads like this: under setting [3], 13.1 nM; under setting [4], 13.2 nM.
The like results for “GGUAAGAAGUGCGUGAGCUACUUGAGAAGGCGACAUGAGGAUCACCCAUGUCUGUUCCUCAAGUUCGAGGAUAUCAGGUAGUUG” were, in that order, 7.42 nM and 9.06 nM.
As for “CGUGUACGAGGAUAUAGAUUAGGCGACAUGAGGAUCACCCAUGUGAUCAAUCUAUUUGGUUUAGAAGGUGUACAUG”, the “apparent Kd” value runs as follows: under setting [3], 16.7 nM; under setting [4], 17.6 nM.
The matching figures for “CAAAUUUGGUAAGGAUAUCCCACAUUAUUCUGACCCGUGCAAGCUACAUGAGGAUCACCCAUGUGGGAGAAGGUGCGUUAAAGA”: 63 nM and 79 nM.
As for “UUGAUAAGGAGAGGAUAUGGACAUGAGGAUCACCCAUGUACAUGGGAAUAUAUACUGAAUUUUUACUAGAAGGCUUACAUAUUU”, the “apparent Kd” value was found to be 14.7 nM under setting [3] and 13 nM under setting [4].
The like results for “AAAGCAAUGUCAUGCUCACCGGACAGAAGGCAAUGUGGGCAGCCCGACAUGAGGAUCACCCAUGUUGAGGAUAUGUCCCGUCCU” were, in that order, 2.53 nM and 2.54 nM.
The matching figures for “UAAAAACAUGAGGAUCACCCAUGUGAGGAUAUCGAAAAAAAAAAAUUAAAAAAGGAAGCGAGAAGGUACGGGAU”: 53.1 nM and 49.6 nM.
Regarding “UAUAAAAUAGGAUGACAUGAGGAUCACCCAUGUUGCGCGAGGAGAAGGCCCAUUCGGCAACUAUGGGAGGAUAUCCAUCGCCUG”, the “apparent Kd” value reads like this: under setting [1], 66.5 nM; under setting [2], 24.1 nM.
For “UGUAUGGACAGAGGAUAUACGGAUAGGAUCUACUAUCCUCCUUAAAUAACAUGAGGAUCACCCAUGUAGAAGGCUGUCCAUACU”, the “apparent Kd” value was determined as 18.6 nM under setting [3] and 43.5 nM under setting [4].
With “GUACAUGAGCAGAAGGGCAAUUAAUUAAAUUUUUAUGUUUAUCAGAUAUGCAGGAUAUGUUAAACAUGAGGAUCACCCAUGUAC”, the “apparent Kd” value by setting is: under setting [1], 129 nM; under setting [2], 65.8 nM.

(Values after the EternaBench riboswitch data.)
